Test results reported in BindingDB's records for doi:10.1021/jm030110r (Pharmaceutical Research Institute, 2003).

Target: Proto-oncogene tyrosine-protein kinase Src (Rattus norvegicus, UniProt Q9WUD9)
Test: Inhibition of v-Src tyrosine kinase autophosphorylation in SR3Y1 cells after 15 hr
Procedure, shortened: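 SR-3Y1 cells exposed to drug 15 h, lysed on ice 20 min in Tris pH 7.5 RIPA-type buffer with protease inhibitors and 1 mM vanadate. Equal-protein lysates run on SDS-PAGE, blotted with anti-phosphotyrosine antibody, HRP secondary, ECL detection. IC50 = concentration halving tyrosine phosphorylation.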

Sequence of Proto-oncogene tyrosine-protein kinase Src (Q9WUD9 2-536 limits assumed): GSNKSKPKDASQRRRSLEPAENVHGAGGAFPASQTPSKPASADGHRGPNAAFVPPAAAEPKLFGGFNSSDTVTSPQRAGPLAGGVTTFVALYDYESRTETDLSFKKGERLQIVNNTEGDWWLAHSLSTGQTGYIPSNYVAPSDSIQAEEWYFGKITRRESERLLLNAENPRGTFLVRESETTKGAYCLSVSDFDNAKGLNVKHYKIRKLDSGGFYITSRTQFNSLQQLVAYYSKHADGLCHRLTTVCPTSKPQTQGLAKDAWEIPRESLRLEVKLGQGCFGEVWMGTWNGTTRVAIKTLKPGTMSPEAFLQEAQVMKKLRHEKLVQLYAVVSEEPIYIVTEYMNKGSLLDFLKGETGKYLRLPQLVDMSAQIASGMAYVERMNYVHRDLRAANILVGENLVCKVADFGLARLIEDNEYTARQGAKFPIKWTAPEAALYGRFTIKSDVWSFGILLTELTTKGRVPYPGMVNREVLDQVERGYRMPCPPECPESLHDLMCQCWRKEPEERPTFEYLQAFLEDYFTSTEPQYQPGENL

IC50: 13 nM
SMILES: C[C@@H]1C[C@H]2O[C@@H]2\C=C/C=C/C(=N\OCC(=O)N2CCN(C)CC2)Cc2c(Cl)c(O)cc(O)c2C(=O)O1 [16-Chloro-17,19-dihydroxy-4-methyl-3,7-dioxa-tricyclo[13.4.0.0*6,8*]nonadeca-1(19),9,11,15,17-pentaene-2,13-dione 13-{O-[2-(4-methyl-piperazin-1-yl)-2-oxo-ethyl]-oxime}]
